Assay results reported in ChEMBL document CHEMBL4406794, “N-(7-Cyano-6-(4-fluoro-3-(2-(3-(trifluoromethyl)phenyl)acetamido)phenoxy)benzo[d]thiazol-2-yl)cyclopropanecarboxamide (TAK-632) Analogues as Novel Necroptosis Inhibitors by Targeting Receptor-Interacting Protein Kinase 3 (RIPK3): Synthesis, Structure-Activity Relationships, and in Vivo Efficacy” (J Med Chem, 2019).
Activity calls are given as the source filed them. No cut-off for these calls is given here.

Assays:
[1] = target: Vascular endothelial growth factor receptor 2 (Homo sapiens) (UniProt P35968); assay: Inhibition of wild-type human partial length VEGFR2 (R787 to P1253 residues) expressed in mammalian expression system assessed as enzyme remaining activity at 1000 nM by Kinomescan method relative to control
Sequence of Vascular endothelial growth factor receptor 2 (Homo sapiens) (P35968 whole entry, the tested form may be a part): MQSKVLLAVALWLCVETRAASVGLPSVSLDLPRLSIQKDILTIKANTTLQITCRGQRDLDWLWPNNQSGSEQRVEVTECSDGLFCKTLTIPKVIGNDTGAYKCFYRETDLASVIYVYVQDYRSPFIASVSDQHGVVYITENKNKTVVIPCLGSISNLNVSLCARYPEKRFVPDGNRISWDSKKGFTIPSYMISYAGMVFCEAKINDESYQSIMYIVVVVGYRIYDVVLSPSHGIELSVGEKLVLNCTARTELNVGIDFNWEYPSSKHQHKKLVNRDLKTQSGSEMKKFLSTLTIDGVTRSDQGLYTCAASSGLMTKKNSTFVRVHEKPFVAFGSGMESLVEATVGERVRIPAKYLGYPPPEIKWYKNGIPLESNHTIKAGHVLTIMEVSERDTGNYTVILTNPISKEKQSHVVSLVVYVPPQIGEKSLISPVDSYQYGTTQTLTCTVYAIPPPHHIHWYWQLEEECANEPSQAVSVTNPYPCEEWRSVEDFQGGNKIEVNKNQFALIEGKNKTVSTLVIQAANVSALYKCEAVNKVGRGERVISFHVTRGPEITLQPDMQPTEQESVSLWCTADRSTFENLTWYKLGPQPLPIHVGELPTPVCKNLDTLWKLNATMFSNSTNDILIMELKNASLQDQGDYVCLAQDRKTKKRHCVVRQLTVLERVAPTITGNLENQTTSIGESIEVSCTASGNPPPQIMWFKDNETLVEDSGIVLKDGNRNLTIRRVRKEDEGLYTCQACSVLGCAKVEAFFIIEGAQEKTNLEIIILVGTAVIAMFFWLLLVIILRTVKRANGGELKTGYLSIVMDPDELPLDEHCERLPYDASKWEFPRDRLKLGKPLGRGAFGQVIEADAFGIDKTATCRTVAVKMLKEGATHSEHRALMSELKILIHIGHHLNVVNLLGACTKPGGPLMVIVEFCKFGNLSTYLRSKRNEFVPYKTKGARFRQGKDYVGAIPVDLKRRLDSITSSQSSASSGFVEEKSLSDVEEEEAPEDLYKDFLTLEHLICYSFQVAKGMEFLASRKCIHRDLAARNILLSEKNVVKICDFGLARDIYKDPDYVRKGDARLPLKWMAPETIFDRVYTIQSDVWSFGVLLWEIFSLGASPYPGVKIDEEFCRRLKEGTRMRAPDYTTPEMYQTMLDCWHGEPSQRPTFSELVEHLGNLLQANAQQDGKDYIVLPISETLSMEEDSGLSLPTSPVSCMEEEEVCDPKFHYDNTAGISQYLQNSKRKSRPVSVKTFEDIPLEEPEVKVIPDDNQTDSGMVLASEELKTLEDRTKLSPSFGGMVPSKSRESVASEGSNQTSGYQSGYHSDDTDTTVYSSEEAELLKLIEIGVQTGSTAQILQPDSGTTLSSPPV

[2] = target: Glycogen synthase kinase-3 beta (Homo sapiens) (UniProt P49841); assay: Inhibition of wild-type human full length GSK3B (M1 to T433 residues) expressed in mammalian expression system assessed as enzyme remaining activity at 1000 nM by Kinomescan method relative to control
Sequence of Glycogen synthase kinase-3 beta (Homo sapiens) (P49841 whole entry, looked up, the tested form may be a part): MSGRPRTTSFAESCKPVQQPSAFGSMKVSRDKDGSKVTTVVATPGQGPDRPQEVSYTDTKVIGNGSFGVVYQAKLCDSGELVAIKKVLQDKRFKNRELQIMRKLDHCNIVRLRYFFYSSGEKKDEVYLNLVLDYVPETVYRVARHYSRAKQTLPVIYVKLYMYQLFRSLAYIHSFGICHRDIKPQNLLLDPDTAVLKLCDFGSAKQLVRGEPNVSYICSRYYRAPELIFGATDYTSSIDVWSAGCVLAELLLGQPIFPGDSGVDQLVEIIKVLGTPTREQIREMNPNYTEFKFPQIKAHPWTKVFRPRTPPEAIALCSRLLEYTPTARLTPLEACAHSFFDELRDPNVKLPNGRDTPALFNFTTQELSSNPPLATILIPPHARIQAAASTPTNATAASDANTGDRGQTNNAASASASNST

[3] = Tmax in Sprague-Dawley rat at 5 mg/kg, po by LC-tandem mass spectrometry analysis; assay type: ADME, organism-based; conditions: in vivo
Procedure, shortened: (§1)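 Male Sprague-Dawley rats received compound iv (1 mg/kg) or intragastrically (5 mg/kg). The vehicle was 5% DMSO, 10% Tween 80 and 75% saline, at 0.2 or 1 mg/mL. Blood was sampled at several time points and centrifuged at 4 °C. Plasma was stored at -80 °C and analysed by LC/MS/MS. Parameters were derived by noncompartmental analysis of individual animal data.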

HT-29 [4] = assay: Effect on TNFalpha/smac mimetic-induced apoptosis in human HT-29 cells at 3 uM treated prior to TNFalpha/smac mimetic stimulation and measured after 20 hrs by cell-Titer Glo luminescent cell viability assay; conditions: ht-29, 20 h
[5] = target: Dual specificity mitogen-activated protein kinase kinase 1 (Homo sapiens) (UniProt Q02750); assay: Inhibition of wild-type human full length MEK1 (M1 to V393 residues) expressed in mammalian expression system assessed as enzyme remaining activity at 1000 nM by Kinomescan method relative to control
Sequence of Dual specificity mitogen-activated protein kinase kinase 1 (Homo sapiens) (Q02750 whole entry, the tested form may be a part): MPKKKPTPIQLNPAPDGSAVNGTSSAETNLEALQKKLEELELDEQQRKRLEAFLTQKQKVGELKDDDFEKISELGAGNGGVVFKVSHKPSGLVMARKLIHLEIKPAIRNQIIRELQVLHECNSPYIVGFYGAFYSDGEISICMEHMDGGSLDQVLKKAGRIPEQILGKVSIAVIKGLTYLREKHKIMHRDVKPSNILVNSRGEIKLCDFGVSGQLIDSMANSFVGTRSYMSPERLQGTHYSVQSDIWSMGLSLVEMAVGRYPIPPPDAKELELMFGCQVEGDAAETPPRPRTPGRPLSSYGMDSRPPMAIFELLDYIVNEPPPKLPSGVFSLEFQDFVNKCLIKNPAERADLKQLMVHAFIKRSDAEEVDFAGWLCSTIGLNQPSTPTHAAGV

HT-29 [6] = assay: Cytoprotection against TNFalpha/cycloheximide/Z-VAD-fmk-induced necroptosis in human HT-29 cells at 3 uM treated prior to TNFalpha/cycloheximide/Z-VAD-fmk stimulation and measured after 12 hrs by cell-Titer Glo luminescent cell viability assay; assay type: functional, cell-based
Procedure, shortened: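 HT-29 cells pretreated with compound at 3 μM or DMSO, then given TNF-α 20 ng/mL, cycloheximide 5 μg/mL and z-VAD-fmk 20 μM for 12 h. Viability read by CellTiter-Glo luminescence.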

[7] = target: Serine/threonine-protein kinase B-raf (Homo sapiens) (UniProt P15056); assay: Inhibition of wild-type human partial length BRAF (S429 to E741 residues) expressed in mammalian expression system assessed as enzyme remaining activity at 1000 nM by Kinomescan method relative to control
Sequence of Serine/threonine-protein kinase B-raf (Homo sapiens) (P15056 whole entry, the tested form may be a part): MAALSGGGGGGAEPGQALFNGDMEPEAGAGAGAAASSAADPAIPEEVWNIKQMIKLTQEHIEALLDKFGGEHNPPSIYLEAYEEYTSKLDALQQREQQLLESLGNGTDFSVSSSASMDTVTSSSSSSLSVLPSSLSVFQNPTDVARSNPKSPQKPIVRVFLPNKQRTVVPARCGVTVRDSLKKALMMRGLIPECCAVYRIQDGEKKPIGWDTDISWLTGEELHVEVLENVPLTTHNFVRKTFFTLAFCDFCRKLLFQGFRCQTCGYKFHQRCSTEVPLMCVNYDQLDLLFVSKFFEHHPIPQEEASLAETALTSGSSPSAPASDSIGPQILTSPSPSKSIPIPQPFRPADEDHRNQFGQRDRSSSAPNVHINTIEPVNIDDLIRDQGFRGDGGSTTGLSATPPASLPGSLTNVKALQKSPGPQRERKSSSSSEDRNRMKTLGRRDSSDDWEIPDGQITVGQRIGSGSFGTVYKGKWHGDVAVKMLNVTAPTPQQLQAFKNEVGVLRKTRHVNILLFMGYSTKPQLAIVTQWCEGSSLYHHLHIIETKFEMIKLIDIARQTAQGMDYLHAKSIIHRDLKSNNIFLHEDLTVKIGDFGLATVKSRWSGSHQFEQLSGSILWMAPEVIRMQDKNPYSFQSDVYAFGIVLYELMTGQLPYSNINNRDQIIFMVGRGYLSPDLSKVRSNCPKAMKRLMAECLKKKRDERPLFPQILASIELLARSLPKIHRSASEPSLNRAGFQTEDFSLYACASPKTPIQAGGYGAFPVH

[8] = target: T1, Receptor-interacting serine/threonine-protein kinase 1 (Homo sapiens, UniProt Q13546); assay: Binding affinity to wild-type human partial length RIPK1 (M1 to K305 residues) expressed in bacterial expression system at 5 uM after 1 hr by quantitative PCR based KINOMEscan assay
T1 sequence (Q13546 whole entry): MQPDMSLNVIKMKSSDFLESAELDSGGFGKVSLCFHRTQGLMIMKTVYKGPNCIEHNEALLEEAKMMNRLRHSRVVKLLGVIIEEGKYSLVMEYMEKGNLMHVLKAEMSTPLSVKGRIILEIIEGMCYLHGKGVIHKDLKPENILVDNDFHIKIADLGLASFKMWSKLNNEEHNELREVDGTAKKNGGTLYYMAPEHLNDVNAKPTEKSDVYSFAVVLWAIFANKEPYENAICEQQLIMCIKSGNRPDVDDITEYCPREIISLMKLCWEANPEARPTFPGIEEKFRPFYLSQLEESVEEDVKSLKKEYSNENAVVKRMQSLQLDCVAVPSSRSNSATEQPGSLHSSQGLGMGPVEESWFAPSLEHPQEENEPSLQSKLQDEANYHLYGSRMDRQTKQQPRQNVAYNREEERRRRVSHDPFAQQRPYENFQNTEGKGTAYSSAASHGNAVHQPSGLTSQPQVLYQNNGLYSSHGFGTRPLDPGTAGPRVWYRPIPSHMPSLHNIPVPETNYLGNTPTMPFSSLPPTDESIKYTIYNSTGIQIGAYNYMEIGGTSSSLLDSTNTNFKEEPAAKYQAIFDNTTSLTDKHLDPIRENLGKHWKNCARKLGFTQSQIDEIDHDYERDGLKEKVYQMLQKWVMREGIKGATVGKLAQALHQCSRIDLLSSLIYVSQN

[9] = target: Receptor-interacting serine/threonine-protein kinase 3 (Homo sapiens, UniProt Q9Y572); assay: Inhibition of RIPK3 phosphorylation in human HT-29 cells assessed as reduction in TNFalpha/smac mimetic/Z-VAD-fmk-induced necrosome formation at 1 uM treated prior to TNFalpha/smac mimetic/Z-VAD-fmk stimulation and measured after 4 hrs by immunoprecipitation based assay; assay type: cell-based
Sequence of Receptor-interacting serine/threonine-protein kinase 3 (Q9Y572 whole entry, looked up): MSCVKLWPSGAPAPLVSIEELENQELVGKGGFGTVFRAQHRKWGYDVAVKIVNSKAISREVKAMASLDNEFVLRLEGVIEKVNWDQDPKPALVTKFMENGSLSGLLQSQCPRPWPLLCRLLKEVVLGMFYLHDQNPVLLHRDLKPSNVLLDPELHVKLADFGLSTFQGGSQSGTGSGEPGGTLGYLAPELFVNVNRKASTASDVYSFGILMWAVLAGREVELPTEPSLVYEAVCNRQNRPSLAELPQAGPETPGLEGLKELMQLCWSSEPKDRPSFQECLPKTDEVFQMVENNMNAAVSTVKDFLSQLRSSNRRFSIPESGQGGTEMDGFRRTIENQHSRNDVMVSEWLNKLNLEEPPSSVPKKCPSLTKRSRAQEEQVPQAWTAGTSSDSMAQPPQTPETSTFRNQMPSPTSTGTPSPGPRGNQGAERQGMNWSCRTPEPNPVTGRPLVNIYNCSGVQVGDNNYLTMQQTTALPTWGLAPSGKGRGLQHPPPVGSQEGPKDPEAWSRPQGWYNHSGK
Procedure, shortened: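 HT-29 cells treated with 1 μM compound or DMSO for 4 h, then lysed in M2 buffer. Lysates immunoprecipitated overnight at 4 °C with anti-RIPK1 (1 μg) on protein A/G agarose. Bound proteins boiled off and resolved on 4–20% SDS gels, then immunoblotted.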

[10] = Cmax in Sprague-Dawley rat at 5 mg/kg, po by LC-tandem mass spectrometry analysis; assay type: ADME, organism-based; parameters: dose 5 mg/kg, route oral; conditions: in vivo
Procedure, shortened: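 Male Sprague-Dawley rats dosed once i.v. at 1 mg/kg or intragastrically at 5 mg/kg. Compound dissolved in 5% DMSO, 10% Tween 80, 75% physiological saline at 0.2 and 1 mg/mL. Blood taken at several time points, plasma spun at 4 °C, stored at -80 °C, assayed by LC/MS/MS. Parameters from individual animals by noncompartmental analysis.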

Mus musculus = assay: Protection against TNFalpha/Z-VAD-fmk-induced C57BL/6J mouse model of systemic inflammatory response syndrome assessed as increase in mouse survial at 5 to 50 mg/kg, po administered via gavage 2 hrs prior to Z-VAD-fmk addition for 15 mins followed by TNFalpha stimulation for 1 hr and subsequent Z-VAD-fmk addition meaured up to 50 hrs post TNFalpha stimulation; assay type: functional, organism-based
Procedure, shortened: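 Female C57BL/6 mice, fasted overnight, n=10 per group. Compound given by oral gavage at 5, 25 or 50 mg/kg 2 h before TNF. z-VAD-fmk 180 µg i.p., then 15 min later mTNF-α 400 µg/kg i.v. in endotoxin-free PBS, then a further 70 µg z-VAD-fmk i.p. 1 h later. Body temperature and survival followed, compared with vehicle by one-way ANOVA.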

[11] = target: Mitogen-activated protein kinase kinase kinase 4 (Homo sapiens) (UniProt Q9Y6R4); assay: Inhibition of wild-type human partial length MAP3K4 (G1319 to E1608 residues) expressed in bacterial expression system assessed as enzyme remaining activity at 1000 nM by Kinomescan method relative to control
[12] = target: Mitogen-activated protein kinase 8 (Homo sapiens) (UniProt P45983); assay: Inhibition of wild-type human full length JNK1 (M1 to Q384 residues) expressed in mammalian expression system assessed as enzyme remaining activity at 1000 nM by Kinomescan method relative to control
Sequence of Mitogen-activated protein kinase 8 (Homo sapiens) (P45983 whole entry, the tested form may be a part): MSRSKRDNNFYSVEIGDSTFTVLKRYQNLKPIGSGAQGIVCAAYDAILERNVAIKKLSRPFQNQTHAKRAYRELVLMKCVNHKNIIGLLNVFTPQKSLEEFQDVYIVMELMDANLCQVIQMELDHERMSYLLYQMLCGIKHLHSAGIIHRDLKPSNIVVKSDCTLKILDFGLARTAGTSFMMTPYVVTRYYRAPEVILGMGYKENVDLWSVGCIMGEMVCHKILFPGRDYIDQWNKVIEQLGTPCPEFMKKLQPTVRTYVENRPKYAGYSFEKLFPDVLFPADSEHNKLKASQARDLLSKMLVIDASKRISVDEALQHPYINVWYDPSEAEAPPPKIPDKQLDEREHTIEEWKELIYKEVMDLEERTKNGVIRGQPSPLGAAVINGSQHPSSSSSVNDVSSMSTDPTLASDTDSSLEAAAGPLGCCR

[13] = target: Platelet-derived growth factor receptor beta (Homo sapiens) (UniProt P09619); assay: Inhibition of wild-type human partial length PDGFRB (V582 to Y1009 residues) expressed in bacterial expression system assessed as enzyme remaining activity at 1000 nM by Kinomescan method relative to control
Sequence of Platelet-derived growth factor receptor beta (Homo sapiens) (P09619 whole entry, the tested form may be a part): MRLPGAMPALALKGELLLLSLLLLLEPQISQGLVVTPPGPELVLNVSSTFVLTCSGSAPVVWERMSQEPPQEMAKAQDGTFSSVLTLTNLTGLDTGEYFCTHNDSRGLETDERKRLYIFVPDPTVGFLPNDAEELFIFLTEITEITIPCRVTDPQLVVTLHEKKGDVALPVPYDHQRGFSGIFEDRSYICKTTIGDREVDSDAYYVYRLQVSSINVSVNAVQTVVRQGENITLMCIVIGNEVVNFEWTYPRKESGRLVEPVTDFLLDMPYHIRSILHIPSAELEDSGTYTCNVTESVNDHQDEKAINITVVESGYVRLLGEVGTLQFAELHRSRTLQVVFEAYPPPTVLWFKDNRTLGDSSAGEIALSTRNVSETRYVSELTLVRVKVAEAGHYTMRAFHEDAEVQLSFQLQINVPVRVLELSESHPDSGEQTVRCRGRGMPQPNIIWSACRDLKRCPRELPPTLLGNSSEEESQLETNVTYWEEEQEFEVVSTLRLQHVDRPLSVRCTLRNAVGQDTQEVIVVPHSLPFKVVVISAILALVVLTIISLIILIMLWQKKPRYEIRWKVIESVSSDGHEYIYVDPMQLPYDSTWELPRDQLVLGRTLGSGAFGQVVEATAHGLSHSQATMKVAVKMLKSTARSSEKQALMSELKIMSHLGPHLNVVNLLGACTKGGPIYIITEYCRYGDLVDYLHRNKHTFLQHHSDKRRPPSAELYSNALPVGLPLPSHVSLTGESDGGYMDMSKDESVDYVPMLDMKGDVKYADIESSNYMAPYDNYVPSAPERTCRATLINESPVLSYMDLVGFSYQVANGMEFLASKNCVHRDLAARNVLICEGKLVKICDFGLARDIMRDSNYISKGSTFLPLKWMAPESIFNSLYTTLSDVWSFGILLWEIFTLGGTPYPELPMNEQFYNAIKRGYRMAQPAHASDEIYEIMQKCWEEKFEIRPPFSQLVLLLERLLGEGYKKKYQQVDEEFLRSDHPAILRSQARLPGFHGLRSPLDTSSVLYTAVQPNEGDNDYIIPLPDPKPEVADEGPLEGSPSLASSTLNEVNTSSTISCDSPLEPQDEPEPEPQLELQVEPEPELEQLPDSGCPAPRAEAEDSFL

[14] = Tmax in Sprague-Dawley rat at 1 mg/kg, iv by LC-tandem mass spectrometry analysis; assay type: ADME, organism-based; conditions: in vivo; procedure, shortened: as §1

**Q.** For `O=C(Nc1cccc(Br)c1)Nc1cc(Oc2ccc3nc(NC(=O)C4CC4)sc3c2)ccc1F`, which Activity [1] is on record?
**A.** The Activity was 2.8%.

**Q.** What about the Activity [2] of the same compound?
**A.** The Activity was 100%.

**Q.** What about the Tmax [3] of the same compound?
**A.** The Tmax was 8.67 h.

**Q.** And the Activity (HT-29 [4])?
**A.** The Activity was “Non-Toxic”.

**Q.** And the Activity [5]?
**A.** The Activity was 100%.

**Q.** And the Activity (HT-29 [6])?
**A.** Its Activity is “Active”.

**Q.** What about the Activity [7] of the same compound?
**A.** The Activity was 3.6%.

**Q.** What about the Activity [8] of the same compound?
**A.** The Activity was “Not Active”.

**Q.** What about the inhibition [9] of the same compound?
**A.** Its inhibition is “Active”.

**Q.** And the Cmax [10]?
**A.** The Cmax was 345 ng/mL.

**Q.** And the Activity (Mus musculus)?
**A.** The Activity was “Active”.

**Q.** What about the Activity [11] of the same compound?
**A.** The Activity was 100%.

**Q.** What about the Activity [12] of the same compound?
**A.** Its Activity is 79%.

**Q.** What about the Activity [13] of the same compound?
**A.** The Activity was 0%.

**Q.** And the Tmax [14]?
**A.** The Tmax was 4.98 min.
